The values below come from ChEMBL document CHEMBL4422635, “Structure-Based Discovery of a Subtype-Selective Inhibitor Targeting a Transient Receptor Potential Vanilloid Channel” (J Med Chem, 2019).

Active and inactive are the calls of the source. The rule behind the calls is not given here.

For assay [1], the target named is T1, Transient receptor potential cation channel subfamily V member 3 (Mus musculus) (UniProt Q8K424).
T1 sequence (whole entry): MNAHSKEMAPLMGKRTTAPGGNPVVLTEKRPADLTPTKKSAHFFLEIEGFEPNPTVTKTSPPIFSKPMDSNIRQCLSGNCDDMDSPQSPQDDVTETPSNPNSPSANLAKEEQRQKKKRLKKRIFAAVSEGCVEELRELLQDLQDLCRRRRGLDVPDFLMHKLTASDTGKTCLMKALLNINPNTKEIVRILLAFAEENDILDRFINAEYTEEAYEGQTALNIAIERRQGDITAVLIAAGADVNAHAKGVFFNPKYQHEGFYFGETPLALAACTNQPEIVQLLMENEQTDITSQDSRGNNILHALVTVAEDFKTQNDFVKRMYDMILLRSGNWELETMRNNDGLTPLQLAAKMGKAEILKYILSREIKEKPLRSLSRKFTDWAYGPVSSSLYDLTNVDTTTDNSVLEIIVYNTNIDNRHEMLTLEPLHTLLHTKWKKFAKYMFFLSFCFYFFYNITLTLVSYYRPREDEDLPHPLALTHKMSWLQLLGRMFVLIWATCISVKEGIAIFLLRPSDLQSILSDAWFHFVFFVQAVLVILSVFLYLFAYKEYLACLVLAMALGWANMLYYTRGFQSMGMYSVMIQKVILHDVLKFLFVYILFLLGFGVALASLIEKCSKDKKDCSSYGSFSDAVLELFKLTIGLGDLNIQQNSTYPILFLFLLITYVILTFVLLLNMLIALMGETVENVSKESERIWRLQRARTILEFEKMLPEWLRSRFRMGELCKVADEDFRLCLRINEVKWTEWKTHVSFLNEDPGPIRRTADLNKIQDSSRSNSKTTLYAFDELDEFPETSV
Nature of the assay: Antagonist activity at mouse TRPV3 expressed in HEK293T cells assessed as inhibition of 2-APB evoked currents at 3 to 10 uM -60 mV holding potential by whole-cell patch clamp assay. It is filed as cell-based. Summed up: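 Whole-cell voltage clamp of transiently transfected HEK293T cells co-expressing GFP, recorded 36-96 h post-transfection. Hold -60 mV; pipettes 3-7 MΩ. Bath 165 mM NaCl, 10 mM HEPES pH 7.3; pipette 140 mM KCl, 10 mM HEPES pH 7.3. Room temperature (~25 °C). IC50 from Hill fits of I/I0, the current ratio after vs before inhibitor; mean ± SEM.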
In general terms: Patch clamp records ionic current or voltage across a cell membrane.

The test system of a further assay is PC-3M. Nature of the assay: Antimetastatic activity in human PC3M cells transfected with TRPV2 siRNA at 5 to 20 uM after 24 hrs by transwell migration assay. In kind it is functional, cell-based.

On to `CCCN(C)c1cc(C(F)(F)F)nc(SCCC(=O)NCc2ccco2)n1`, for which, in assay [1], the inhibition result is “inactive”. In the assay on PC-3M, the outcome was inactive.
